# Assay results collected from several papers.
# Compare with care: the assays were run in different laboratories.
# Read-out: cell growth or viability
SMILES,cell line,method,concentration,time,quantity,result
COc1cc(C)c(-c2c(C)cc(OC)c3c(=O)cc(-c4ccc(N(C)C)cc4)oc23)c2oc(-c3ccc(N(C)C)cc3)cc(=O)c12,HS27,MTT,,24 h,IC50,180 µM
COc1cc2c(cc1O)CCN(Cc1cccc(NS(C)(=O)=O)c1)C2,MDA-MB-231,WST-1,,96 h,GI50,> 100 µM
Cc1ccc2nc(-c3ccco3)n(Cc3ccccc3)c2c1,MDA-MB-231,MTT,,,IC50,60.5 µM
COc1cc(OC)c(OC)cc1CN1CCc2cc(OS(N)(=O)=O)c(OC)cc2C1,MDA-MB-231,WST-1,,96 h,GI50,0.491 µM
CNC(=O)c1ccc(N2C(=S)N(c3ccc(C#N)c(C(F)(F)F)c3)C(=O)C2(C)C)cc1F,CWR22Rv1,MTT,,,GI50,15.1 µM
COc1ccc(-c2cc(=O)c3c(OC)cc(OC)cc3o2)cc1,HS27,MTT,,24 h,IC50,> 200 µM
COc1cc2c(cc1OS(N)(=O)=O)CCN(Cc1cccc(NS(C)(=O)=O)c1)C2,MDA-MB-231,WST-1,,96 h,GI50,> 100 µM
CC#CC(=O)N1CC[C@@H](n2cc(-c3ccc(Oc4c(F)cccc4F)cc3)c3c(N)n[nH]c(=O)c32)C1,OCI-Ly3,ATP luminescence,,72 h,GI50,9.56 µM
N#CC(C(=O)Nc1cccc(C(F)(F)F)c1)=C1Sc2nc3ccc(S(=O)(=O)N4CCCC4)cc3nc2S1,MDA-MB-231,MTT,25 µM,24 h,viability,26.5%
COc1cc(OC)c2c(=O)cc(-c3ccccc3)oc2c1,HS27,MTT,,24 h,IC50,> 200 µM
Cc1ccc2nc(-c3ccc(Cl)c(Cl)c3)n(Cc3ccccc3)c2c1,MDA-MB-231,MTT,,,IC50,83.2 µM
COc1cc(OC)c2c(=O)cc(-c3ccccc3Br)oc2c1-c1c(OC)cc(OC)c2c(=O)cc(-c3ccccc3Br)oc12,HS27,MTT,,24 h,IC50,> 200 µM
Clc1ccc(-c2nc3ccccc3[nH]2)cc1,MDA-MB-231,MTT,,48 h,IC50,> 100 µM
O=C1CCCCC1=C1Sc2nc3ccc(S(=O)(=O)N4CCCC4)cc3nc2S1,MDA-MB-231,MTT,50 µM,24 h,viability,14.9%
C=CCn1c(-c2ccc(Cl)cc2)nc2ccccc21,MDA-MB-231,MTT,,,IC50,73.1 µM
CCc1cccc(CN2CCc3cc(O)c(OC)cc3C2)c1,MDA-MB-231,WST-1,,96 h,GI50,> 100 µM
Cc1ccc2nc(-c3ccc(Cl)cc3)[nH]c2c1,MDA-MB-231,MTT,,48 h,IC50,27.1 µM
COc1cc(OC)c(CN2CCc3cc(O)c(OC)cc3C2)c(OC)c1,MDA-MB-231,WST-1,,96 h,GI50,> 100 µM
c1cncc(-c2nc3ccccc3[nH]2)c1,MDA-MB-231,MTT,,48 h,IC50,> 100 µM
COc1cccc2c1C(=O)c1c(O)c3c(c(O)c1C2=O)C[C@@](O)(C(=O)CO)C[C@@H]3O[C@H]1C[C@H](N)[C@H](O)[C@H](C)O1,MDA-MB-231,MTT,25 µM,24 h,viability,16.2%
